Measured values published in ChEMBL document CHEMBL1138415, “Analogues of the dopamine D2 receptor antagonist L741,626: Binding, function, and SAR” (Bioorg Med Chem Lett, 2007).

Assays:
D(3) dopamine receptor [1] = target: T1, D(3) dopamine receptor (Homo sapiens, UniProt P35462); test: Displacement of [125I]IABN from human dopamine D3 receptor expressed in HEK293 cells; format: cell-based
D(2) dopamine receptor [2] = target: T2, D(2) dopamine receptor (Homo sapiens, UniProt P14416); test: Displacement of [125I]IABN from human dopamine D2L receptor expressed in HEK293 cells; format: cell-based
D(4) dopamine receptor = target: T3, D(4) dopamine receptor (Homo sapiens, UniProt P21917); test: Displacement of [125I]IABN from human dopamine D4 receptor expressed in HEK293 cells; format: cell-based
T3 sequence (P21917 whole entry): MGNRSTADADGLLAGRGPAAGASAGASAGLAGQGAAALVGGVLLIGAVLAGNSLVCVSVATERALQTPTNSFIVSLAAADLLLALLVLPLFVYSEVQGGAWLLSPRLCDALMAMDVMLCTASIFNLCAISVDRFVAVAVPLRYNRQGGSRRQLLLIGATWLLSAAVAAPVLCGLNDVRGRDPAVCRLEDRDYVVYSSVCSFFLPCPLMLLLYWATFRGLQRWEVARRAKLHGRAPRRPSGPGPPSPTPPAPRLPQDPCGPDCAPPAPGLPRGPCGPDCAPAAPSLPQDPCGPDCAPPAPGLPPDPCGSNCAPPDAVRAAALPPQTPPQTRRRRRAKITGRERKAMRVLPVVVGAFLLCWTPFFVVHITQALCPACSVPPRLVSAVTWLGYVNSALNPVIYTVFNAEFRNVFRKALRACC
Procedure, shortened: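 Competition binding on HEK 293 cells transfected with human D2L or D4 dopamine receptors; radioligand [125I]IABN displaced by test ligand; Ki values derived.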

Homo sapiens [3] = species: Homo sapiens; test: Selectivity for human dopamine D2L receptor over human dopamine D3 receptor
Homo sapiens [4] = species: Homo sapiens; test: Selectivity for human dopamine D2L receptor over human dopamine D4 receptor
D(2) dopamine receptor [5] = target: T2, D(2) dopamine receptor; test: Antagonist activity at human dopamine D2 receptor expressed in CHO cells assessed as inhibition of quinpirole stimulated mitogenesis; format: functional, cell-based
Procedure, shortened: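 Functional mitogenesis assay in CHO cells transfected with human D2 receptor; antagonism measured as inhibition of quinpirole-stimulated mitogenesis (agonism tested as stimulation); EC50 reported; run via NIDA CTDP contract protocol.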

D(3) dopamine receptor [6] = target: T1, D(3) dopamine receptor; test: Antagonist activity at human dopamine D3 receptor expressed in CHO cells assessed as inhibition of quinpirole stimulated mitogenesis; format: functional, cell-based

T2 sequence (P14416 whole entry): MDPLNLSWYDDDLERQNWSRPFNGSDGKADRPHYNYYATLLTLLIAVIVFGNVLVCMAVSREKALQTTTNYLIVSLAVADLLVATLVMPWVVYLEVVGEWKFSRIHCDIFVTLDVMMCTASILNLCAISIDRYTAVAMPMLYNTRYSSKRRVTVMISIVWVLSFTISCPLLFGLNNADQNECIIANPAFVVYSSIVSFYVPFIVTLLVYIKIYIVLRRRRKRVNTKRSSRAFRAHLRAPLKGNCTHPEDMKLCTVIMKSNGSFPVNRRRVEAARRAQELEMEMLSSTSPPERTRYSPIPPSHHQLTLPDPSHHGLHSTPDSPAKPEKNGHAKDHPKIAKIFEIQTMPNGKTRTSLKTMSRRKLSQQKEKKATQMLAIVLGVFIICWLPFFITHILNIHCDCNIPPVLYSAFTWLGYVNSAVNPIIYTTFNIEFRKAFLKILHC
T1 sequence (P35462 whole entry): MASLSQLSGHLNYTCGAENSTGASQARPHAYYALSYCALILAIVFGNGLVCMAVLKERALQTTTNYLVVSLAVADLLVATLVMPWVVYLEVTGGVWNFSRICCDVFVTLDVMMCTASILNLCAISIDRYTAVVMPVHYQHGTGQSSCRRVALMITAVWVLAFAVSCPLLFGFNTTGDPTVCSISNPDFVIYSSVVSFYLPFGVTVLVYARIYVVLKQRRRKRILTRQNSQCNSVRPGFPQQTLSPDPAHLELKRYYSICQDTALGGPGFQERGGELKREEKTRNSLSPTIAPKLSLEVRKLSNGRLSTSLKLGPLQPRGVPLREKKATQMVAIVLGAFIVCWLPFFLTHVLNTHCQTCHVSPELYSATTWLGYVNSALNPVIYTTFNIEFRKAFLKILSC

Compound | Ki (D(3) dopamine receptor [1]) | Ki (D(2) dopamine receptor [2]) | Ki (D(4) dopamine receptor) | Ratio Ki (Homo sapiens [3]) | Ratio Ki (Homo sapiens [4]) | EC50 (D(2) dopamine receptor [5]) | EC50 (D(3) dopamine receptor [6])
OC1(c2ccc(-c3ccccc3)cc2)CCN(Cc2c[nH]c3ccccc23)CC1 | 467 nM | 98.4 nM | 129 nM | 5 | 1 | – | –
OC1(c2ccc(F)cc2)CCN(Cc2c[nH]c3ccccc23)CC1 | 490 nM | 127 nM | 6090 nM | 4 | 48 | – | –
COC(=O)C1(c2ccc(Cl)cc2)CCN(Cc2c[nH]c3ccccc23)CC1 | 544 nM | 60 nM | 3930 nM | 9 | 66 | 76.7 nM | –
N#CC1(c2ccc(Cl)cc2)CCN(Cc2c[nH]c3ccccc23)CC1 | 684 nM | 199 nM | 2270 nM | 3 | 11 | 225 nM | –
OC1(c2ccc(Cl)cc2)CCCN(Cc2c[nH]c3ccccc23)C1 (centres undefined) | 4270 nM | 4270 nM | 2440 nM | 1 | 1 | – | –
OC1(c2ccc(Cl)cc2)CCCN(Cc2c[nH]c3ccccc23)CC1 (centres undefined) | 2100 nM | 201 nM | 3870 nM | 10 | 19 | 260 nM | –
OC1(c2ccc(Cl)cc2)CCN(Cc2cc3ccccc3[nH]2)CC1 | – | > 10000 nM | > 20000 nM | – | – | – | –
OC1(c2cccc(Cl)c2Cl)CCN(Cc2c[nH]c3ccccc23)CC1 | 273 nM | 26.1 nM | 1550 nM | 10 | 59 | 34.3 nM | 232 nM
Oc1ccc(C2(O)CCN(Cc3c[nH]c4ccccc34)CC2)cc1 | 16800 nM | 5360 nM | 1360 nM | 3 | 0.3 | – | –
CC1(c2ccc(Cl)cc2)CCN(Cc2c[nH]c3ccccc23)CC1 | 2100 nM | 992 nM | 2750 nM | 2 | 3 | 314 nM | 347 nM
OC1(c2ccc(Cl)cc2)CCN(Cc2n[nH]c3ccccc23)CC1 | 440 nM | 548 nM | 2150 nM | 1 | 4 | – | –
CCOC(=O)C1(c2ccc(Cl)cc2)CCN(Cc2c[nH]c3ccccc23)CC1 | 724 nM | 58.8 nM | 3520 nM | 12 | 60 | – | –
OC1(c2ccc(Cl)c(Cl)c2)CCN(Cc2n[nH]c3ccccc23)CC1 | 156 nM | 438 nM | 677 nM | 0.4 | 2 | – | –
OC1(c2ccc(Cl)c(Cl)c2)CCN(Cc2coc3ccccc23)CC1 | 28 nM | 21 nM | 167 nM | 1 | 8 | – | –
OC1(c2ccccc2Cl)CCN(Cc2c[nH]c3ccccc23)CC1 | 1860 nM | 382 nM | 2820 nM | 5 | 7 | 586 nM | –
Cc1[nH]c2ccccc2c1CN1CCC(O)(c2ccc(Cl)cc2)CC1 | 44.1 nM | 15.4 nM | 2990 nM | 3 | 194 | 2.13 nM | 20.2 nM
NCC1(c2ccc(Cl)cc2)CCN(Cc2c[nH]c3ccccc23)CC1 | > 5000 nM | > 10000 nM | > 20000 nM | – | – | – | –
CSc1ccc(C2(O)CCN(Cc3coc4ccccc34)CC2)cc1 | 139 nM | 54 nM | 153 nM | 3 | 3 | – | –
OC1(c2ccc(Cl)cc2)CCN(Cc2coc3ccccc23)CC1 | 53 nM | 21 nM | 404 nM | 3 | 19 | – | –

Compound | Ki (D(3) dopamine receptor [1]) | Ki (D(2) dopamine receptor [2]) | Ki (D(4) dopamine receptor) | Ratio Ki (Homo sapiens [3]) | Ratio Ki (Homo sapiens [4]) | EC50 (D(2) dopamine receptor [5]) | EC50 (D(3) dopamine receptor [6])
NC1(c2ccc(Cl)cc2)CCN(Cc2c[nH]c3ccccc23)CC1 | 382 nM | 184 nM | 2290 nM | 2 | 12 | – | –
COC1(c2ccc(Cl)cc2)CCN(Cc2c[nH]c3ccccc23)CC1 | 262 nM | 68.1 nM | 34.1 nM | 4 | – | 34.7 nM | 248 nM
C=CCOC1(c2ccc(Cl)cc2)CCN(Cc2c[nH]c3ccccc23)CC1 | 718 nM | 165 nM | 1190 nM | 4 | 7 | – | –
Cn1cc(CN2CCC(O)(c3ccc(Cl)cc3)CC2)c2ccccc21 | 238 nM | 29.6 nM | 5140 nM | 8 | 174 | 20 nM | 98.6 nM
CCCCCCn1cc(CN2CCC(O)(c3ccc(Cl)cc3)CC2)c2ccccc21 | 488 nM | 188 nM | 8890 nM | 3 | 47 | 166 nM | 661 nM
OC1(c2cccc(C(F)(F)F)c2)CCN(Cc2c[nH]c3ccccc23)CC1 | 570 nM | 106 nM | 3750 nM | 5 | 35 | 69.1 nM | –
OC1(c2ccc(Cl)cc2)CCN(Cc2c[nH]c3ccccc23)CC1 | 163 nM | – | 1520 nM | – | – | – | 90.4 nM
OC1(c2cccc(Cl)c2)CCN(Cc2c[nH]c3ccccc23)CC1 | 450 nM | 129 nM | 3540 nM | 3 | 27 | 83.4 nM | –
OC1(c2ccc(Cl)c(Cl)c2)CCN(Cc2c[nH]c3ccccc23)CC1 | 111 nM | 6.9 nM | 1100 nM | 16 | 159 | 15.3 nM | 41.5 nM
OCC1(c2ccc(Cl)cc2)CCN(Cc2c[nH]c3ccccc23)CC1 | 106 nM | 2370 nM | 1940 nM | 0.04 | 1 | – | –
COc1ccc2[nH]cc(CN3CCC(O)(c4ccc(SC)cc4)CC3)c2c1 | 580 nM | 5.5 nM | 567 nM | 105 | 103 | – | –
CC(=O)NCC1(c2ccc(Cl)cc2)CCN(Cc2c[nH]c3ccccc23)CC1 | 12500 nM | 2000 nM | 4450 nM | 6 | 2 | – | –
COc1ccc(C2(O)CCN(Cc3c[nH]c4ccccc34)CC2)cc1 | 2130 nM | 177 nM | 679 nM | 12 | 4 | – | –
CC(=O)NC1(c2ccc(Cl)cc2)CCN(Cc2c[nH]c3ccccc23)CC1 | 193 nM | 83.1 nM | 348 nM | 2 | 4 | 24.8 nM | –
OC1(Cc2ccc(Cl)cc2)CCN(Cc2c[nH]c3ccccc23)CC1 | 5480 nM | 2890 nM | 3930 nM | 2 | 1 | – | –
FC1(c2ccc(Cl)cc2)CCN(Cc2c[nH]c3ccccc23)CC1 | 211 nM | 120 nM | 365 nM | 2 | 3 | – | –
CSc1ccc(C2(O)CCN(Cc3c[nH]c4ccccc34)CC2)cc1 | 638 nM | 23.9 nM | 319 nM | 27 | 13 | – | –
CCCCCCOc1ccc(C2(O)CCN(Cc3c[nH]c4ccccc34)CC2)cc1 | 1950 nM | 159 nM | 1490 nM | 12 | 9 | 216 nM | –
